# pKi: −log10 of the molar value. Bridge positions count the residues as written; N and C are the ends. Square brackets hold non-standard residues; d marks the D form. Peptide text beside a SMILES is read from it. Cha = N[C@@H](CC1CCCCC1)C(=O)O; Mpa = O=C(O)CCS
# What was measured:
# Vasopressin V1a receptor = Vasopressin V1a receptor (Homo sapiens, UniProt P37288); assay: Binding affinity against human vasopressin V1a receptor was determined by using plasma membranes from CHO cells stably transfected with VP/OT receptors; format: cell membranes
# How it was run: (§1)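 Competition binding on plasma membranes from stably transfected CHO cells (human receptors). Membranes (1–20 µg protein) incubated 60 min at 30 °C in 50 mM Tris-HCl pH 7.4, 3 mM MgCl2, 1 mg/mL BSA, leupeptine, 0.1 mM PMSF, with 0.5–3 nM [3H]AVP and increasing analogue; nonspecific binding with 1 µM AVP.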
# Vasopressin V2 receptor = Vasopressin V2 receptor (Homo sapiens, UniProt P30518); assay: Binding affinity against human vasopressin V2 receptor was determined by using plasma membranes from CHO cells stably transfected with VP/OT receptors; format: cell membranes; how it was run: as §1
# Chain of Vasopressin V2 receptor (P30518 whole entry): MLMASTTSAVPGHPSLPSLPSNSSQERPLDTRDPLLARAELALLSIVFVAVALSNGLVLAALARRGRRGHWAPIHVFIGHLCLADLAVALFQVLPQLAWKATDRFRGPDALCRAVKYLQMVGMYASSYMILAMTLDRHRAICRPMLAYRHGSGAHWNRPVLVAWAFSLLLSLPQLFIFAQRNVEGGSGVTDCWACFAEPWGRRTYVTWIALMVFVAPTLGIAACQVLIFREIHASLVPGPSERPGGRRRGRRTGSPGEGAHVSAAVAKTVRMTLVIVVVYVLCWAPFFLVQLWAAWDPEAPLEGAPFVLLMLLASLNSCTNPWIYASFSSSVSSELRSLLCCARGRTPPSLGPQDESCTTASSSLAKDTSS
# Chain of Vasopressin V1a receptor (P37288 whole entry): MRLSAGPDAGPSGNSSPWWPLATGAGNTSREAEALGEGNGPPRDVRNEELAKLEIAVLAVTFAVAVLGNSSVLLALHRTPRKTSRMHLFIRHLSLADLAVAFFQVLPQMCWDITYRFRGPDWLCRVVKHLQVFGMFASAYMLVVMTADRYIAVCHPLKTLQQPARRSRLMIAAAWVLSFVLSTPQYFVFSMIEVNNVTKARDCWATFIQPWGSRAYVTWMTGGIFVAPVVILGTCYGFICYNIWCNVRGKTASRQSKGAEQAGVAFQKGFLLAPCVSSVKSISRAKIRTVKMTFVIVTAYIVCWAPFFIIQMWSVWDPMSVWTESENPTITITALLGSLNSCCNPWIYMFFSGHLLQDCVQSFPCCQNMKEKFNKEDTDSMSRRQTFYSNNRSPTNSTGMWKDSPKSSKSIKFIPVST
structure (smiles),measurement,setting,value
CC[C@H](C)[C@@H]1NC(=O)[C@H](Cc2ccccc2)NC(=O)[C@H](Cc2ccc(O)cc2)NC(=O)CCSSC[C@@H](C(=O)N2CCC[C@H]2C(=O)N[C@@H](CCCN=C(N)N)C(=O)NCC(N)=O)NC(=O)[C@H](CC(N)=O)NC1=O,pKi,Vasopressin V1a receptor,7.77
same,pKi,Vasopressin V2 receptor,8.00
CC(C)C[C@@H]1NC(=O)[C@H](Cc2ccccc2)NC(=O)[C@H](Cc2ccc(O)cc2)NC(=O)CCSSC[C@@H](C(=O)N2CCC[C@H]2C(=O)N[C@@H](CCCN=C(N)N)C(=O)NCC(N)=O)NC(=O)[C@H](CC(N)=O)NC1=O,pKi,Vasopressin V1a receptor,7.36
same,pKi,Vasopressin V2 receptor,6.61
C[C@@H]1NC(=O)[C@H](Cc2ccccc2)NC(=O)[C@H](Cc2ccc(O)cc2)NC(=O)CCSSC[C@@H](C(=O)N2CCC[C@H]2C(=O)N[C@@H](CCCN=C(N)N)C(=O)NCC(N)=O)NC(=O)[C@H](CC(N)=O)NC1=O,pKi,Vasopressin V1a receptor,7.66
same,pKi,Vasopressin V2 receptor,7.86
NC(=O)CNC(=O)[C@H](CCCN=C(N)N)NC(=O)[C@@H]1CCCN1C(=O)[C@@H]1CSSCCC(=O)N[C@@H](Cc2ccc(O)cc2)C(=O)N[C@@H](Cc2ccccc2)C(=O)NCC(=O)N[C@@H](CC(N)=O)C(=O)N1,pKi,Vasopressin V1a receptor,6.56
same,pKi,Vasopressin V2 receptor,6.26
CC(C)[C@@H]1NC(=O)[C@H](Cc2ccccc2)NC(=O)[C@H](Cc2ccc(O)cc2)NC(=O)CCSSC[C@@H](C(=O)N2CCC[C@H]2C(=O)N[C@@H](CCCN=C(N)N)C(=O)NCC(N)=O)NC(=O)[C@H](CC(N)=O)NC1=O ([Mpa]YFVNCPRG-NH2; disulfide 1-6),pKi,Vasopressin V1a receptor,7.94
same,pKi,Vasopressin V2 receptor,8.92
NC(=O)CNC(=O)[C@H](CCCN=C(N)N)NC(=O)[C@@H]1CCCN1C(=O)[C@@H]1CSSCCC(=O)N[C@@H](Cc2ccc(O)cc2)C(=O)N[C@@H](Cc2ccccc2)C(=O)N[C@@H](CC2CCCCC2)C(=O)N[C@@H](CC(N)=O)C(=O)N1 ([Mpa]YF[Cha]NCPRG-NH2; disulfide 1-6),pKi,Vasopressin V1a receptor,6.82
same,pKi,Vasopressin V2 receptor,6.12
CC[C@@H]1NC(=O)[C@H](Cc2ccccc2)NC(=O)[C@H](Cc2ccc(O)cc2)NC(=O)CCSSC[C@@H](C(=O)N2CCC[C@H]2C(=O)N[C@@H](CCCN=C(N)N)C(=O)NCC(N)=O)NC(=O)[C@H](CC(N)=O)NC1=O (stereo in doubt),pKi,Vasopressin V1a receptor,7.71
same,pKi,Vasopressin V2 receptor,8.68
CCCC[C@@H]1NC(=O)[C@H](Cc2ccccc2)NC(=O)[C@H](Cc2ccc(O)cc2)NC(=O)CCSSC[C@@H](C(=O)N2CCC[C@H]2C(=O)N[C@@H](CCCN=C(N)N)C(=O)NCC(N)=O)NC(=O)[C@H](CC(N)=O)NC1=O (stereo in doubt),pKi,Vasopressin V1a receptor,7.55
same,pKi,Vasopressin V2 receptor,6.93
C[C@@H](O)[C@@H]1NC(=O)[C@H](Cc2ccccc2)NC(=O)[C@H](Cc2ccc(O)cc2)NC(=O)CCSSC[C@@H](C(=O)N2CCC[C@H]2C(=O)N[C@@H](CCCN=C(N)N)C(=O)NCC(N)=O)NC(=O)[C@H](CC(N)=O)NC1=O (stereo in doubt),pKi,Vasopressin V1a receptor,8.54
same,pKi,Vasopressin V2 receptor,8.82
NCC[C@@H]1NC(=O)[C@H](Cc2ccccc2)NC(=O)[C@H](Cc2ccc(O)cc2)NC(=O)CCSSC[C@@H](C(=O)N2CCC[C@H]2C(=O)N[C@@H](CCCN=C(N)N)C(=O)NCC(N)=O)NC(=O)[C@H](CC(N)=O)NC1=O (stereo in doubt),pKi,Vasopressin V1a receptor,7.44
same,pKi,Vasopressin V2 receptor,6.25
NC(=O)CNC(=O)[C@H](CCCN=C(N)N)NC(=O)[C@@H]1CCCN1C(=O)[C@@H]1CSSCCC(=O)N[C@@H](Cc2ccc(O)cc2)C(=O)N[C@@H](Cc2ccccc2)C(=O)N[C@@H](CCC(=O)O)C(=O)N[C@@H](CC(N)=O)C(=O)N1 (stereo in doubt),pKi,Vasopressin V1a receptor,6.36
same,pKi,Vasopressin V2 receptor,5.96
NC(=O)CNC(=O)[C@H](CCCN=C(N)N)NC(=O)[C@@H]1CCCN1C(=O)[C@@H]1CSSCCC(=O)N[C@@H](Cc2ccc(O)cc2)C(=O)N[C@@H](Cc2ccccc2)C(=O)N[C@@H](CCCCN=C(N)N)C(=O)N[C@@H](CC(N)=O)C(=O)N1 (stereo in doubt),pKi,Vasopressin V1a receptor,7.32
same,pKi,Vasopressin V2 receptor,5.86
NCCCC[C@@H]1NC(=O)[C@H](Cc2ccccc2)NC(=O)[C@H](Cc2ccc(O)cc2)NC(=O)CCSSC[C@@H](C(=O)N2CCC[C@H]2C(=O)N[C@@H](CCCN=C(N)N)C(=O)NCC(N)=O)NC(=O)[C@H](CC(N)=O)NC1=O (stereo in doubt),pKi,Vasopressin V1a receptor,6.33
same,pKi,Vasopressin V2 receptor,4.95
NC(=O)CNC(=O)[C@H](CCCN=C(N)N)NC(=O)[C@@H]1CCCN1C(=O)[C@@H]1CSSCCC(=O)N[C@@H](Cc2ccc(O)cc2)C(=O)N[C@@H](Cc2ccccc2)C(=O)N[C@@H](CO)C(=O)N[C@@H](CC(N)=O)C(=O)N1 (stereo in doubt),pKi,Vasopressin V1a receptor,7.89
same,pKi,Vasopressin V2 receptor,7.61
NC(=O)CNC(=O)[C@H](CCCN=C(N)N)NC(=O)[C@@H]1CCCN1C(=O)[C@@H]1CSSCCC(=O)N[C@@H](Cc2ccc(O)cc2)C(=O)N[C@@H](Cc2ccccc2)C(=O)N[C@@H](CC(N)=O)C(=O)N[C@@H](CC(N)=O)C(=O)N1 (stereo in doubt),pKi,Vasopressin V2 receptor,7.30
NC(=O)CNC(=O)[C@H](CCCN=C(N)N)NC(=O)[C@@H]1CCCN1C(=O)[C@@H]1CSSCCC(=O)N[C@@H](Cc2ccc(O)cc2)C(=O)N[C@@H](Cc2ccccc2)C(=O)N[C@@H](Cc2c[nH]c3ccccc23)C(=O)N[C@@H](CC(N)=O)C(=O)N1 (stereo in doubt),pKi,Vasopressin V1a receptor,7.12
same,pKi,Vasopressin V2 receptor,7.10
NC[C@@H]1NC(=O)[C@H](Cc2ccccc2)NC(=O)[C@H](Cc2ccc(O)cc2)NC(=O)CCSSC[C@@H](C(=O)N2CCC[C@H]2C(=O)N[C@@H](CCCN=C(N)N)C(=O)NCC(N)=O)NC(=O)[C@H](CC(N)=O)NC1=O (stereo in doubt),pKi,Vasopressin V1a receptor,7.71
same,pKi,Vasopressin V2 receptor,7.43
NC(=O)CNC(=O)[C@H](CCCN=C(N)N)NC(=O)[C@@H]1CCCN1C(=O)[C@@H]1CSSCCC(=O)N[C@@H](Cc2ccc(O)cc2)C(=O)N[C@@H](Cc2ccccc2)C(=O)N[C@@H](Cc2ccc(O)cc2)C(=O)N[C@@H](CC(N)=O)C(=O)N1 (stereo in doubt),pKi,Vasopressin V1a receptor,7.43
same,pKi,Vasopressin V2 receptor,6.21
CCC[C@@H]1NC(=O)[C@H](Cc2ccccc2)NC(=O)[C@H](Cc2ccc(O)cc2)NC(=O)CCSSC[C@@H](C(=O)N2CCC[C@H]2C(=O)N[C@@H](CCCN=C(N)N)C(=O)NCC(N)=O)NC(=O)[C@H](CC(N)=O)NC1=O (stereo in doubt),pKi,Vasopressin V1a receptor,7.65
same,pKi,Vasopressin V2 receptor,7.62
NC(=O)CNC(=O)[C@H](CCCN=C(N)N)NC(=O)[C@@H]1CCCN1C(=O)[C@@H]1CSSCCC(=O)N[C@@H](Cc2ccc(O)cc2)C(=O)N[C@@H](Cc2ccccc2)C(=O)N[C@@H](Cc2ccccc2)C(=O)N[C@@H](CC(N)=O)C(=O)N1 (stereo in doubt),pKi,Vasopressin V1a receptor,7.10
same,pKi,Vasopressin V2 receptor,5.97
NC(=O)CNC(=O)[C@H](CCCN=C(N)N)NC(=O)[C@@H]1CCCN1C(=O)[C@@H]1CSSCCC(=O)N[C@@H](Cc2ccc(O)cc2)C(=O)N[C@@H](Cc2ccccc2)C(=O)N[C@@H](Cc2cccs2)C(=O)N[C@@H](CC(N)=O)C(=O)N1 (stereo in doubt),pKi,Vasopressin V1a receptor,7.20
same,pKi,Vasopressin V2 receptor,5.35
NCCC[C@@H]1NC(=O)[C@H](Cc2ccccc2)NC(=O)[C@H](Cc2ccc(O)cc2)NC(=O)CCSSC[C@@H](C(=O)N2CCC[C@H]2C(=O)N[C@@H](CCCN=C(N)N)C(=O)NCC(N)=O)NC(=O)[C@H](CC(N)=O)NC1=O (stereo in doubt),pKi,Vasopressin V1a receptor,7.06
same,pKi,Vasopressin V2 receptor,5.95
N=C(N)NCCC[C@@H]1NC(=O)[C@H](Cc2ccccc2)NC(=O)[C@H](Cc2ccc(O)cc2)NC(=O)CCSSC[C@@H](C(=O)N2CCC[C@H]2C(=O)N[C@@H](CCCN=C(N)N)C(=O)NCC(N)=O)NC(=O)[C@H](CC(N)=O)NC1=O (stereo in doubt),pKi,Vasopressin V1a receptor,7.27
same,pKi,Vasopressin V2 receptor,6.88

# — ChEMBL document CHEMBL1149164, “Design of potent and selective agonists for the human vasopressin V1b receptor based on modifications of [deamino-cys1]arginine vasopressin at position 4” (J Med Chem, 2004)
